The results in this text go back to PMC3254253 (Bioorganic & Medicinal Chemistry, 2011).

One series addresses T1, full length murine FXR (Mus musculus, UniProt Q60641).
T1 sequence (Q60641 1-488): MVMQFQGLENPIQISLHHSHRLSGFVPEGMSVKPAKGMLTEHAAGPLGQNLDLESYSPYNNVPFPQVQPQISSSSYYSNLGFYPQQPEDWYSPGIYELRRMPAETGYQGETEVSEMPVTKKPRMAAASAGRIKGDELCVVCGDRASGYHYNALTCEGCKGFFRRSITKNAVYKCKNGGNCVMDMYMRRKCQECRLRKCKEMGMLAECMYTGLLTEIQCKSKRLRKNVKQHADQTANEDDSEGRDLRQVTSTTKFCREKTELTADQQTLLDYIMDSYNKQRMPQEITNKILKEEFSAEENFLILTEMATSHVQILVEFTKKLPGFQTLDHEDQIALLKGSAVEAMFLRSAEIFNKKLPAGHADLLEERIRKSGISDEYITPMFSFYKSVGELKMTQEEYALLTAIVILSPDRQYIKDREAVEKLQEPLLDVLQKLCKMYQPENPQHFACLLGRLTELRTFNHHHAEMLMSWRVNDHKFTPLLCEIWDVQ
T1 sequence (P28700 1-467 partner): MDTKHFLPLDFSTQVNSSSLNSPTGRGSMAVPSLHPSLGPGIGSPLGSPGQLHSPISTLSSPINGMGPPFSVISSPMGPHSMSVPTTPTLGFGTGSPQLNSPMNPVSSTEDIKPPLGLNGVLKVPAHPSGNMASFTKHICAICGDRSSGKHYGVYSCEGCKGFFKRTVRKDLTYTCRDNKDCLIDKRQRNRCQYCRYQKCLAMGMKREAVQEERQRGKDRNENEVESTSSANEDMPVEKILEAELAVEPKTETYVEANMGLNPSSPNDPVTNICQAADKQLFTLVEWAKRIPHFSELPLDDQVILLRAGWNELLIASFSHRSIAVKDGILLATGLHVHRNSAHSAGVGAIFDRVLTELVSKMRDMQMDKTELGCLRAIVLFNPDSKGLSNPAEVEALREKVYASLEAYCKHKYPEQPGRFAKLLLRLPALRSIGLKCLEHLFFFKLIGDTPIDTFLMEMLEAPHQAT
The series is described as follows: FXR reporter gene. Type of series: cell-based. To be noted: HEK293 cells, increasing concentrations (0–100 μM). In general terms: Reporter assays use an easily measured gene product as a stand-in for the process of interest.

For the next series, the system named is CYP7A1 mRNA. Put plainly: Expression of CYP7A1 mRNA. As to conditions: HepG2 cells, 50 μM, 6 h, DMEM with 10% FCS; fold of control (0.1% DMSO). It counts as cell-based. The method in brief:
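HepG2 cells were grown in DMEM with 10% FBS, 1% glutamine, penicillin/streptomycin and amphotericin B. They were then exposed in the same medium to test compound or positive control at 50 μM (DMSO 0.1% final) for 6 h. Total RNA (900 ng) was reverse-transcribed with oligo d(T)16 primers. SYBR Green qPCR measured CYP7A1, normalised to β2-microglobulin.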

With `CCCCc1ccc([C@@H](CC(=O)c2ccccc2)c2ccccc2)cc1` [Compound 20], the “FXR agonism in reporter assay (result in words)” value on full length murine FXR is “dose–dependent FXR-agonism”. Moreover, the “levels of CYP7A1 mRNA” value with CYP7A1 mRNA is on record as “significantly decreased”.
The like results for `COc1ccc(N2CCN(C[C@H](O)COc3cc4c(c5c3CCCC5)CCCC4)CC2)cc1` [Compound 19] were, in that order, “dose–dependent FXR-agonism” and “significantly decreased”.
